Screening results as filed in PubChem BioAssay.
Most compounds without a hit are left out; they make up all but 2.9% or so of the library.
Runt-SMMHC FRET: blocks binding of human RUNX1 Runt domain to CBFb-SMMHC; Q01196+Q13951; Cerulean-Runt/Venus-CBFb-SMMHC FRET ratio 530/480, 1 h; inhibition, % at 20 µM; 220,000 tested, 0.74% active;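 active = mean inhibition across duplicate retests at 20 µM reaching about 50%, limit read from the data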;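 note: inhibitors lower the FRET ratio by blocking Runt binding to CBFb-SMMHC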
RBBP9 inh: inhibitors of human serine hydrolase RBBP9. O75884. recombinant RBBP9, FP-Rh probe fluorescence polarization. inhibition, % at 7.94 µM. 220,000 tested, 0.2% active. AID 1515;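 active = inhibition above the campaign mean of all tested compounds plus 3 SD, cut at about 14% in these data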
Target sequence (O75884 whole entry, looked up): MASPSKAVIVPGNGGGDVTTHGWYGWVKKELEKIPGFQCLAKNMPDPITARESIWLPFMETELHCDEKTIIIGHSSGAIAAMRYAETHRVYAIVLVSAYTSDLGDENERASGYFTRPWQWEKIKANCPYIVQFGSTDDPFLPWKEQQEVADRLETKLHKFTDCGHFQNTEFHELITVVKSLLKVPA
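Test system: recombinant human RBBP9; Timing: 30 min then 45 min, 25 °C; Detection: fluorescence polarization; Control set: RBBP9 with DMSO as uninhibited control, no-protein wells as full inhibition; Compound dosing: one concentration, 7.94 µM nominal, 0.794% DMSO; Probe or stimulus: FP-Rh activity-based probe, 375 nM before mixing.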
Runt-CBFb FRET: Runt domain-CBFb interaction inhibition; Cerulean-Runt/Venus-CBFb FRET ratio 530/480, 1 h; inhibition, % at 20 µM; 220,000 tested, 0.46% active; Q01196+Q13951;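 active = inhibition over about 50% at 20 µM in the single-dose screen, limit read from the data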
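Assay system: Cerulean-Runt domain fusion protein, energy donor; Signal: fluorescence energy transfer, 422 nm excitation, 530/480 nm emission; Timing: 1 h compound exposure, room temperature; Control set: unlabeled CBFb; Medium: Tris buffer pH 7.5 with salts and BSA; Compound: single test concentration of 20 µM, 1% DMSO final; Probe or stimulus: Venus-CBFb 100 nM.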
RanGTP-Impb inh: disruptors of Ran-importin-beta complex formation – biochemical, FRET, CFP-Ran, YFP-importin-beta, homogeneous, primary screen | cell-free CFP-Ran/YFP-importin-beta FRET ratio | 300,000 tested, 1.1% active | inhibition, % (concentration not given with the values);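 active = more than half of the replicate wells show a fall in the fluorescence ratio signal beyond about 16%, limit read from the data, passing the limit was not always enough; inconclusive = exactly half of the replicate wells pass the set limit; inactive = fewer than half of replicates pass the limit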
M18AAP inhibitor: blocks P. falciparum M18 aspartyl aminopeptidase; recombinant PfM18AAP, H-Glu-NHMec fluorogenic cleavage; inhibition, % at 7.35 µM; 290,000 tested, 1.2% active;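 active = inhibition above the campaign mean inhibition over all tested compounds plus 3 SD, cut at about 28% in these data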
Hck-Nef inh: human Hck-Nef kinase inhibition | inhibition, % at 20 µM | 220,000 tested, 0.68% active | P08631 | Recombinant Hck-YEEI plus Nef, Z-Lyte FRET kinase assay;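 active = Hck-Nef kinase inhibition above about 50%, limit read from the data; inactive = inhibition below that limit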
Hits are given with their value; i = inactive; ? = inconclusive; nt = no result shown; + = active, no number.

SMILES | Runt-SMMHC FRET | RBBP9 inh | Runt-CBFb FRET | RanGTP-Impb inh | M18AAP inhibitor | Hck-Nef inh
C=C(C)COc1ccc(-c2ncncc2-c2ccccc2)c(O)c1 | nt | nt | nt | i | i | nt
O=C(NC(=S)NNC(=O)c1ccccc1O)c1ccccc1 | nt | nt | nt | i | 30 | nt
CCOC(=O)NC(Nc1sc2c(c1C(=O)OC)CCN(C)C2)(C(F)(F)F)C(F)(F)F | i | i | i | 56.5 | i | i
Cc1c(Cl)sn(-c2ccc(Cl)cc2)c1=O | 53.2 | i | i | nt | 57.5 | i
COc1cccc(CN(C)C(=O)COc2ccc(C(=O)c3ccc(Cl)cc3)cc2)c1OC | nt | nt | nt | i | i | nt
COc1ccc(-c2nnc(-c3cc4ccccc4oc3=O)o2)cc1 | i | i | i | i | i | i
Cc1ccccc1N1CCN(C(=S)c2ccc([N+](=O)[O-])cc2)CC1 | i | i | i | 26 | i | i
NS(=O)(=O)c1ccc(NC(=O)CSc2ncn[nH]2)cc1 | i | i | i | i | i | i
O=C(/C=C/c1ccccc1)NC(=S)Nc1ncccn1 | i | i | i | i | i | i
CCSC1=C(C#N)C(c2cccc(O)c2)CC(=O)N1 (stereo unspecified) | i | i | i | i | i | i
COc1cc(/C=C/C(=O)C2C(=O)C=C(C)OC2=O)cc(OC)c1O (stereo unspecified) | i | i | i | i | 31 | i
O=c1[nH]c(-c2ccccn2)cc2ccccc12 | i | i | i | i | i | i
COc1ccc(S(=O)(=O)NC2CC(C)(C)NC(C)(C)C2)c2ccccc12 | nt | nt | nt | i | i | nt
Cc1cc(C(=O)Nc2ncn[nH]2)ccc1[N+](=O)[O-] | i | i | i | i | 30 | i
Nc1c(C(=O)NCc2ccco2)c2nc3ccccc3nc2n1CCc1ccccc1 | 76.0 | i | i | 55.6 | i | i
CCCNC(=O)CSc1nc2[nH]ncc2c(=O)[nH]1 | i | i | i | i | i | i
CC(C)(C)CC(=O)Nc1cc2c3c(c1)CCN3C(=O)CC2 | nt | nt | nt | i | i | nt
COc1ccc2ccccc2c1/C=N/N1C(=O)CSC1=S | i | i | i | i | 30 | i
Cc1cc(C)cc(N(C(C)C(=O)NCc2ccc3c(c2)OCO3)S(C)(=O)=O)c1 (stereo unspecified) | i | i | i | i | i | i
CCOCC(=O)Nc1nnc(COc2ccc(Cl)cc2)s1 | i | i | i | i | i | i
Cc1csc(NC(=O)c2cc(=O)[nH]c3ccc(S(=O)(=O)N4CCOCC4)cc23)n1 | 118 | i | 80 | i | i | i
O=C1/C(=C\c2ccco2)NC(=S)N1c1ccccc1 | i | i | i | i | i | 53
CN1CCN(Cc2c(O)ccc3c(-c4ccccc4)cc(=O)oc23)CC1 | i | i | i | i | i | i
COC(=O)C(c1ccccc1)N(Cc1cccc(CN(C(C(=O)OC)c2ccccc2)S(C)(=O)=O)c1)S(C)(=O)=O (stereo unspecified) | nt | nt | nt | i | i | nt
O=C(Nc1nc2c(s1)CN(Cc1ccccc1)CC2)c1c(F)cccc1F | 98 | i | i | i | i | i
SMILES | Runt-SMMHC FRET | RBBP9 inh | Runt-CBFb FRET | RanGTP-Impb inh | M18AAP inhibitor | Hck-Nef inh
Cc1ccccc1-n1c(=O)c(C#N)cc2c(=O)n3ccccc3nc21 | 59 | i | i | 128 | i | +
COc1ccc([N+](=O)[O-])cc1NC(=O)c1ccc(Br)s1 | i | i | i | i | i | 78.7
CC(C)(C)C1CCc2c(sc3c2C(=O)NC(c2ccco2)N3)C1 (stereo unspecified) | i | i | i | i | i | i
CCCn1c(N)c(N2CCCCC2)c(=O)n(CC(=O)Nc2ccccc2)c1=O | i | i | i | i | i | i
COc1ccc(-c2n[nH]c(=S)n2-c2ccccc2C)cc1 | nt | nt | nt | i | i | nt
Cc1ccc(C2NC(=O)c3c(sc4c3CCN(C)C4)N2)o1 (stereo unspecified) | 72 | i | 88 | 106 | i | i
O=C(Nc1ccc(F)cc1F)c1cc(=O)n(-c2ccccc2)c(=O)[nH]1 | i | i | i | i | i | i
